Compound activity: PubChem BioAssay, several laboratories
VIM-2 inhibitor = inhibitors of Pseudomonas aeruginosa VIM-2 metallo-beta-lactamase; 290,000 compounds, 0.89% hits; AID 1527; purified VIM-2, nitrocefin hydrolysis, epi-absorbance fluorescence; inhibition, % at 5.6 µM;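 active = inhibition above the mean of all tested compounds plus 3 SD, cutoff set per screening run, cut at about 7.5% in these data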;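 also: red hydrolysis product quenches plate fluorescence so inhibitors raise well fluorescence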
SUMO Mot1 rescue = SUMOylation pathway inhibition by Mot1-301 growth rescue; S. cerevisiae Mot1-301 growth rescue, ATP luminescence, 38.5C; percent above DMSO median, 100 means doubled; growth rescue, % at 18.8 µM; 320,000 compounds, 1% hits;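 active = every valid replicate shows activation above 250% relative to neutral control wells; inactive = the rest, any valid replicate at or below 250%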
NALP1 yeast inh = inhibitors of NALP1 inflammasome in yeast; S. cerevisiae NALP1/ASC/caspase-1 growth, X-gal OD620, 72 h; inhibition, % at 10 µM; 280,000 compounds, 0.61% hits; in the data active = inhibition mostly above about 24%, no sharp cut-off; inactive = mostly below about 32%
IMP-1 inh = inhibitors of Pseudomonas aeruginosa IMP-1 metallo-beta-lactamase | purified IMP-1, nitrocefin hydrolysis, epi-absorbance fluorescence | inhibition, % at 5.6 µM | 290,000 compounds, 0.45% hits | AID 1556;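 active = inhibition above the mean plus 3 SD of all compounds in the same screening run, cut at about 4.5% in these data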
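system = purified recombinant IMP-1 beta-lactamase | amount = 0.2 nM IMP-1, as dispensed | medium = HEPES buffer pH 7.1 with ZnSO4 and Brij 35 | times = 25 °C, 15 min preincubation, 25 min reaction | detection = plate fluorescence quenching by hydrolysis product, ex 480/em 530 nm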
PolyA inh = blocks polyadenylation in yeast reporter cells; S. cerevisiae SKY197-pL101 polyadenylation reporter, beta-gal luminescence; efflux-impaired pdr1/pdr3 knockout yeast; score 100 = 6 SD above DMSO; activity score, % at 12 µM; 300,000 compounds, 0.02% hits; AID 1875;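 active = lowest replicate activity score at least 50, where 100 means six control SD above control mean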;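 also: yeast exposed to compound for 9 h at 30 °C; higher score means more reporter readthrough which indicates perturbed polyadenylation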
NLRP3 yeast inh = NALP3 inhibition in yeast; Yeast reconstituted NLRP3/ASC/caspase-1, beta-gal luminescence, 24 h; inhibition, % at 10 µM; 330,000 compounds, 0.39% hits; AID 2825;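 active = inhibition of 50% or more; inactive = inhibition below 50%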
Each line names hits and unclear results; the compound was inactive in the other large screens. A selection: hits, their analogues and other compounds. The true share with any hit is near 2.9%.

CC(=O)Nc1ccc(NC(=O)CCCSc2nc3ccccc3[nH]2)cc1	IMP-1 inh 7.8 (no result: NALP1 yeast inh)
COc1ccc(Cl)cc1C(=O)OCC(=O)NC(=O)c1cccn1C	VIM-2 inhibitor 11
COc1ccc(OC)c(Cc2nnc(CCC(=O)N3CCN(C4CCCC4)CC3)o2)c1	none
CCn1c(COc2ccccc2C)nnc1SCC(=O)Nc1ccc2c(c1)OCCO2	none (no result: SUMO Mot1 rescue)
O=C(COC(=O)c1cncc(Br)c1)NCc1ccco1	SUMO Mot1 rescue 414
Cc1ccc(Nc2nc(N)nc(COC(=O)C3=COCCO3)n2)cc1	none (no result: VIM-2 inhibitor, NALP1 yeast inh, IMP-1 inh, PolyA inh)
Cc1ccc(NC(=O)CN2C(=O)NC3(CCCc4ccccc43)C2=O)c(C)c1 (stereo not drawn)	none (no result: VIM-2 inhibitor, SUMO Mot1 rescue, NALP1 yeast inh, IMP-1 inh, PolyA inh)
COc1ccc(C2/C(=C(\O)c3ccc4c(c3)OCCO4)C(=O)C(=O)N2CCCN(C)C)cc1 (stereo not drawn)	none
Cc1cc(/C=C2\SC(=S)NC2=O)c(C)n1C1CC1	VIM-2 inhibitor 7.7 (no result: SUMO Mot1 rescue)
O=C(NCc1ccccc1Cl)c1ccc(CS(=O)Cc2ccc(Cl)cc2)o1 (stereo not drawn)	none
Cc1c(N2C(=O)c3ccccc3C2=O)c(=O)n(-c2ccccc2)n1C	none
COc1ccc(NC(=O)CN(C)C(=O)CCC(=O)c2ccc(C)cc2)cc1	none (no result: VIM-2 inhibitor, NALP1 yeast inh, IMP-1 inh)
CC(=O)c1ccc(N(CC(=O)NC2CCCC2)C(=O)CCC(=O)Nc2cc(C)on2)cc1	none
Cc1nc(NC2=NCN(Cc3ccccc3)CN2)nc2ccccc12	NALP1 yeast inh 32 (no result: VIM-2 inhibitor, SUMO Mot1 rescue, IMP-1 inh, PolyA inh, NLRP3 yeast inh)
N=c1c(C(=O)NCC2CCCO2)cc2c(=O)n3ccccc3nc2n1Cc1cccnc1 (stereo not drawn)	VIM-2 inhibitor 8.0
S=C1NC2=C(CCC/C2=C\c2ccc(Cl)cc2)C(c2ccc(Cl)cc2)N1 (stereo not drawn)	NALP1 yeast inh 40
COc1ccc(NC(=O)N2CCCC(c3nc(-c4ccc(OC)cc4)no3)C2)cc1 (stereo not drawn)	none
Cc1ccc(Cn2c(N3CCNCC3)nc3c2c(=O)[nH]c(=O)n3C)cc1	IMP-1 inh 27.1
COc1ccc(-c2cc(=O)oc3cc(O)ccc23)cc1	VIM-2 inhibitor 8.6
Cc1nc2ccc(NC(=O)Cc3ccc(Br)cc3)cc2s1	none (no result: NALP1 yeast inh)
CC(C)OCCCNC(=O)c1cc2c(=O)n(C)c3ccccc3c2n1C	VIM-2 inhibitor 10
CCN(CC)CCN(Cc1cc2cc3c(cc2[nH]c1=O)OCCO3)C(=S)NCCCN(C)C	NALP1 yeast inh 44.2
Cc1ccc(S(=O)(=O)NCCC(=O)NCCc2ccc(S(N)(=O)=O)cc2)cc1C	none (no result: VIM-2 inhibitor, NALP1 yeast inh, IMP-1 inh, PolyA inh)
CCN(CC(=O)Nc1ccc(Br)cc1)CC(=O)Nc1cc(C)on1	none (no result: VIM-2 inhibitor, SUMO Mot1 rescue, NALP1 yeast inh, IMP-1 inh, PolyA inh)
CCCCC(=O)Nc1nc(C)c(-c2csc(Nc3cc(Cl)ccc3OC)n2)s1	IMP-1 inh 7.6
CN(C)c1ccc(C(=S)N2CCN(S(=O)(=O)c3ccccc3)CC2)cc1	none
Cc1cccc(N=C2NC(=O)/C(=C/c3cccn3C)S2)c1	none
CC(C)Oc1cccc(C(=O)N/N=C/c2coc3ccccc3c2=O)c1	IMP-1 inh 5.3 (no result: PolyA inh)
Cc1ccc(C(=O)NCC(=O)N2CCC(Cc3ccccc3)CC2)cc1	none
CC(=O)Nc1ccc(NC(=O)CCCN2C(=O)c3ccccc3C2=O)cc1	none
N=c1c(C(=O)NCC2CCCO2)cc2c(=O)n3ccccc3nc2n1Cc1ccco1 (stereo not drawn)	none
CCCc1ccc(C(=O)NNc2ccc(F)cc2)cc1	SUMO Mot1 rescue 289
COc1ccc(-c2n[nH]c(=S)n2Cc2ccccc2)cc1	VIM-2 inhibitor 9.2
Cc1ccn2c(Nc3ccc4c(c3)OCO4)c(-c3ccccn3)nc2c1	VIM-2 inhibitor 38.8
Cc1cc(N2CCN(c3nc4ccccc4s3)CC2)n2ncnc2n1	VIM-2 inhibitor 8.2
COc1cc(OC)cc(-c2n[nH]c(=S)n2-c2ccc3c(c2)OCO3)c1	VIM-2 inhibitor 8.7
COc1ccc(N2C(=NC(=O)C3CCCCC3)SC3CS(=O)(=O)CC32)c(OC)c1 (stereo not drawn)	none
Cc1cc(Br)ccc1NC(=O)CN1C(=S)NC(C)(C)CC1C (stereo not drawn)	NALP1 yeast inh 29
O=C(c1cccc([N+](=O)[O-])c1)c1ccc2[nH]c(=O)[nH]c2c1	IMP-1 inh 28.8
O=C(OC1CCOC1=O)C1CCN(S(=O)(=O)c2ccccc2)CC1 (stereo not drawn)	none (no result: VIM-2 inhibitor, NALP1 yeast inh, IMP-1 inh, PolyA inh)
O=C(O)c1cc(-c2ccc(/C=C3\NC(=O)N(c4ccc(Cl)cc4)C3=O)o2)ccc1Cl	none
NC(=S)N/N=C/c1coc2ccc(Cl)cc2c1=O	SUMO Mot1 rescue 324
CCOc1ccc(NC(=O)c2ccc(NC(=O)c3cn4c5c(c(N6CCN(C)CC6)c(F)cc5c3=O)OCC4C)cc2)cc1 (stereo not drawn)	NALP1 yeast inh 85.5
CCc1nc(NCCN2CCOCC2)c2oc3ccccc3c2n1	none
CCOc1cccc(N2CCN(CCNC(=O)Nc3ccc(C)cc3)CC2)c1C	none
O=C(CCCc1nc(-c2ccccc2Cl)no1)NCc1cccnc1	IMP-1 inh 5.7
CC1CCCCC1NC(=O)C1CCC(CNS(=O)(=O)c2ccc(F)cc2)CC1 (stereo not drawn)	SUMO Mot1 rescue 295.3
C/C(=N\Nc1ccc([N+](=O)[O-])cc1)c1cccc(N)c1	none
Cn1c(=O)[nH]c(=O)c2c1nc(N1CCNCC1)n2Cc1ccccc1	none
CNC(=O)c1cn(-c2ccccc2)c(=O)c2ccccc12	IMP-1 inh 6.1
Cc1cc(Cl)ccc1OCC(O)CNCCc1ccc(S(N)(=O)=O)cc1 (stereo not drawn)	SUMO Mot1 rescue 309
CN1CCN(C2=C(Cl)C(=O)C(c3cnc(N4CCCCC4)s3)=C(Cl)C2=O)CC1	NALP1 yeast inh 72
Cc1cc2occ(CC(=O)Nc3nnc(C4CC4)s3)c2cc1C	IMP-1 inh 19.9 (no result: PolyA inh)
CC(NC(=O)c1cc(-c2ccncc2)nc2ccc(Cl)cc12)C1CCCO1 (stereo not drawn)	SUMO Mot1 rescue 341
CCN(CC)C(=O)C1CCCN(C(=O)CCn2nnnc2CN2CCOCC2)C1 (stereo not drawn)	none
Cc1nc(CN(C)C(=O)c2cc(COc3ccc4ncccc4c3)on2)cs1	none
COc1ccc(/C=C2\Sc3ccc(C(=O)NCc4cccnc4)cc3N(C)C2=O)cc1OC	VIM-2 inhibitor 11
S=c1[nH]nc(-c2ccncc2)n1Cc1ccco1	none
O=C(CCOc1ccccc1)Nc1ccc(Cl)c(S(=O)(=O)N2CCOCC2)c1	none (no result: VIM-2 inhibitor, SUMO Mot1 rescue, NALP1 yeast inh, IMP-1 inh, PolyA inh)
CC1CCC(C(C)C)C(OC(=O)COC(=O)c2ccc(N)cc2)C1 (stereo not drawn)	none
Cc1cc(N2CCN(C(c3ccccc3)c3ccccc3)CC2)n2ncnc2n1	none (no result: NALP1 yeast inh)
O=C(NCCCN1CCOCC1)C(C(=O)c1ccccc1)n1ccccc1=O (stereo not drawn)	NALP1 yeast inh 40
O=C(Nc1ccc(S(=O)(=O)Nc2cnc3ccccc3n2)cc1)c1cccc(OC(F)F)c1	none
CC(C)CCN(C(=O)C1=COCCO1)c1c(N)n(Cc2ccccc2)c(=O)[nH]c1=O	none (no result: VIM-2 inhibitor, NALP1 yeast inh, IMP-1 inh)
CN(C)c1cc(Nc2ccc(O)cc2)c([N+](=O)[O-])c2nonc12	VIM-2 inhibitor 9.1 (no result: NALP1 yeast inh)
CCOc1nc(NCCO)nc(Nc2cc(Cl)ccc2OC)n1	none
